Experimental data pooled from the literature.
BCHE: Cholinesterase (BCHE, Equus caballus, UniProt P81908)
Tyrosine-protein phosphatase YopH: Tyrosine-protein phosphatase YopH (Yersinia enterocolitica, UniProt P15273)

SMILES | target | assay | conditions | quantity | value
CCN(CC)CCCC[C@H](NC(=O)[C@H](CC(C)C)NC(=O)[C@H](C)NC(=O)[C@H](Cc1ccccc1)NC(=O)c1ccc(C(C)(C)C)cc1)C(=O)N[C@@H](CO)C(=O)OC | Transcription initiation factor TFIID subunit 1, BD2 (TAF1, Homo sapiens, UniProt P21675) | thermal stability, DSF | 25 µM | ΔTm | 0.62 °C
COc1ncccc1-c1cnn2ccc(N3CCN(C(=O)OC(C)C)CC3)nc12 | Serine/threonine-protein kinase MRCK alpha (CDC42BPA, Homo sapiens, UniProt Q5VT25) | binding, competition with immobilised ligand | 1 µM | remaining binding | 72%
C#Cc1n[nH]c2c(-c3cn(C(C)c4ccccn4)c(=O)[nH]c3=O)cc(F)cc12 (centres unmarked) | Mitogen-activated protein kinase kinase kinase 9 (MAP3K9, Homo sapiens, UniProt P80192) | enzyme activity, inhibitor | 1 µM | inhibition | 5%
Nc1ncc(-c2nc(N3CCOCC3)nc(N3CCOCC3)n2)c(C(F)F)n1 | Ribosomal protein S6 kinase alpha-3, C-terminal kinase domain (RPS6KA3, Homo sapiens, UniProt P51812) | binding, competition with immobilised ligand | 10 µM | remaining binding | 84%
COc1cc2c(cc1OC)C(=O)N(CC1CCN(CC3CCNC3)CC1)C2 (centres unmarked) | BCHE | enzyme activity, inhibitor, Ellman | 1 µM | inhibition | -13.6%
O=S(=O)([O-])[O-].[O]=[V+2] | Tyrosine-protein phosphatase YopH | enzyme activity, inhibitor | 25 µM | inhibition | 99.7%
COc1cc2c(cc1OC)C(=O)N(CC1CCN(Cc3cccc(C#N)c3)CC1)C2 | BCHE | enzyme activity, inhibitor, Ellman | 1 µM | inhibition | 15.6%
[O]=[V]([S]c1cccc[n+]1[O-])[S]c1cccc[n+]1[O-] | Tyrosine-protein phosphatase YopH | enzyme activity, inhibitor | 25 µM | inhibition | 99.5%
